Hits are enriched below; roughly 3.1% of the tested compounds scored in any of these assays.
CFTR F508del cor: CFTR F508del correction in bronchial cells | CFBE cells, YFP halide quenching; stimulated with forskolin plus potentiator P3; % fluorescence drop versus neutral controls | activity (quench increase), % at 7.58 µM | actives 0.36% (n = 350,000) | AID 720511;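 active = mean added fluorescence quench of at least 8% versus neutral control, with both replicates also reaching 8%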;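 note: cells transiently co-express mutant CFTR-F508del with the halide-sensitive YFP; corrector assay measuring rescue of mutant channel to the surface after 24 h compound exposure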
Ecoli rRNA inh: inhibits bacterial ribosomal RNA function over humanized ribosomes; E. coli WT GFP vs humanized-ribosome RFP mutants, fluorescence, 24 h; active compounds read low; DMSO median 0, no signal -100; GFP signal change (wild-type ribosome), % (concentration not given with the values); actives 1.6% (n = 350,000); AID 720706;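 active = significant combined selectivity score with lowered wild-type GFP, culture density cut under 30%, mutant RFP and density less affected; inactive = any of these conditions unmet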
ERAP1 inh: blocks human ERAP1 aminopeptidase activity; recombinant ERAP1, Leu-AMC fluorescence, 60 min; inhibition, % at 10.7 µM; actives 0.15% (n = 340,000);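 active = mean replicate inhibition of at least 30%, or all replicates individually reaching that 30% level; inactive = mean below 30% and not every replicate reaching it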
Target sequence (Q9NZ08 whole entry, looked up): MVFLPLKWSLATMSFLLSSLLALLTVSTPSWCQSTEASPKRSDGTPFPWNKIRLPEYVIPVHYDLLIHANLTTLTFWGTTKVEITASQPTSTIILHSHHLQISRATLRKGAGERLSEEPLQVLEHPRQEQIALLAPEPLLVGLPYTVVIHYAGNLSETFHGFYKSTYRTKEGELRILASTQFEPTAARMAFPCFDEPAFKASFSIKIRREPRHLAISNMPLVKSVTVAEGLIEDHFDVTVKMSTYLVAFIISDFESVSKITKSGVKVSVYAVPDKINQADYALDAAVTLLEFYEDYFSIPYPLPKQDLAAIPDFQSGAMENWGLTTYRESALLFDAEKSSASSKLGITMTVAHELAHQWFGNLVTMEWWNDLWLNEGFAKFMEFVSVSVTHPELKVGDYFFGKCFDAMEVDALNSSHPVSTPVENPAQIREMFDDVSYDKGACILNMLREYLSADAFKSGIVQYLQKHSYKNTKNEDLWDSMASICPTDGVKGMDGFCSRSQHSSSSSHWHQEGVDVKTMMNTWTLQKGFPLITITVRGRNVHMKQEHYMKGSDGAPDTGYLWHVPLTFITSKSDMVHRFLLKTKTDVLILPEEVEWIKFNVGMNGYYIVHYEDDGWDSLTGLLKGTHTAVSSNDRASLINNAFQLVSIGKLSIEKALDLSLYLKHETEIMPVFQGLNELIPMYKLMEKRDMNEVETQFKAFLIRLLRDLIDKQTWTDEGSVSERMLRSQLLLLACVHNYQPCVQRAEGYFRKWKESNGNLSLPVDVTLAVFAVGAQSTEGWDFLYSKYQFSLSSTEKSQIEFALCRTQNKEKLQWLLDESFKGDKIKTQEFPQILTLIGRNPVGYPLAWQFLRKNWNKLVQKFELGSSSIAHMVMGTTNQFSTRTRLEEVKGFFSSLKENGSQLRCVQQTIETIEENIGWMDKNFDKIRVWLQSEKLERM
S100A4 inh HTS: inhibitors of human S100A4 binding to myosin IIA peptide | inhibition, % at 10.7 µM | S100A4/TAMRA-MyoIIA peptide fluorescence polarization | actives 0.14% (n = 360,000) | P26447;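 active = mean inhibition of at least 70% across replicates, with every replicate also reaching that level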
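assay system = human S100A4 monomer with TAMRA-labelled myosin IIA peptide | also added = labelled myosin peptide probe, 5 nM | incubation = 5 min between mix addition and reading | control set = DMSO and TFP controls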
SIRT5 inh: sirtuin-5 (human) deacylase inhibition; Purified SirT5, succinyl-peptide AMC, trypsin-coupled fluorescence; inhibition, % at 15 µM; actives 1.1% (n = 330,000); AID 652115; in the data active = inhibition above about 15%
Large screens that a line does not name were inactive; ! = not confirmed by another sample.

Cn1cc(CNC(=O)c2cc(COc3ccc4c(c3)CCCC4)on2)cn1	Ecoli rRNA inh -32
CO[C@H]1CN(C)C(=O)c2cc(NC(=O)c3ccc(-c4ccccc4)cc3)ccc2OC[C@@H](C)NC[C@@H]1C	SIRT5 inh 103 (no result: Ecoli rRNA inh)
Oc1cccc(NC(=S)N=Nc2c(O)[nH]c3ccc(Br)cc23)c1	Ecoli rRNA inh -37
C[C@@H]1CN([C@H](C)CO)C(=O)c2cccc(NC(=O)c3cnccn3)c2O[C@H]1CN(C)Cc1ccccc1	none
CC1CCN(S(=O)(=O)N2CCCC(C(=O)NCc3ccccc3Cl)C2)CC1 (stereo not given)	CFTR F508del cor 9.6
CCC(=O)N1CCCCN2[C@H](C1)[C@H](c1ccc(-c3cccc(C#N)c3)cc1)[C@@H]2CO	none
CCOc1ccccc1NC(=O)CN1c2cccc3cccc(c23)S1(=O)=O	SIRT5 inh 19
CC(=O)N(Cc1cccc(F)c1)C[C@@H]1[C@@H](c2ccccc2)[C@@H](CO)N1C(C)=O	none
CO[C@H]1CN(C)C(=O)c2ccc(NC(C)=O)cc2OC[C@H](C)N(Cc2ccncc2)C[C@H]1C	none
O=C(Nc1cccc(Cl)c1)N1C[C@H]2[C@@H](c3ccccc31)[C@H](CO)N2CC1CCCCC1	Ecoli rRNA inh -58
O=C1c2ccccc2NC(c2cccc(F)c2)N1Cc1ccccc1 (stereo not given)	none
CCC(=O)N1CC(=O)N2[C@H](CO)[C@@H](c3ccc(C#CC4CCCCC4)cc3)[C@H]2C1	none
Cc1cccc(NC(=O)COc2ccc(Br)cc2/C=N/O)c1	Ecoli rRNA inh -44 (no result: CFTR F508del cor)
COc1ccc2c3c(cccc13)C(=O)CC2	CFTR F508del cor 12.3, S100A4 inh HTS 166.1
C[C@@H]1CN([C@H](C)CO)S(=O)(=O)c2ccc(-c3ccncc3)cc2O[C@@H]1CN(C)C(=O)CC1CC1	none
CN1CCC=C(C(=O)N2c3ccccc3Sc3ccc(Cl)cc32)C1	Ecoli rRNA inh -22 (no result: CFTR F508del cor)
COc1ccc(NC(=O)Nc2ccc3c(c2)CC(=O)N([C@H](C)CO)C[C@H](C)[C@@H](CN(C)S(=O)(=O)c2cccs2)O3)cc1	none
CN1C[C@H]2[C@@H](c3ccccc31)[C@@H](CO)N2C(=O)c1cccnc1	none
CCNC(=O)C[C@@H]1CC[C@@H]2[C@H](COC[C@H](O)CN2C(=O)C2CC2)O1	none
Cc1ccc(Nc2nc(Cl)nc3ncn(C)c23)c(C)c1	Ecoli rRNA inh -36.0
CC(C)c1ccc(NC(=O)CN2C(=O)NC3(CCCCCCC3)C2=O)cc1	CFTR F508del cor 9.5
COCCNC(=O)CN1C(=O)NC2(CCCCCC2)C1=O	SIRT5 inh 17
C[N+]1(CC(O)c2ccccc2)CCCCCC1 (stereo not given)	ERAP1 inh 43
CC(C)CC#Cc1ccc2c(c1)O[C@@H](CN(C)S(=O)(=O)c1cccc(F)c1)[C@H](C)CN([C@@H](C)CO)S2(=O)=O	SIRT5 inh 17
CCCNC(=O)N[C@@H]1CC[C@@H](CCn2cc(C3CCCC3)nn2)O[C@H]1CO	none
N#C/C(=C\Nc1ccc(Cl)cn1)S(=O)(=O)c1ccccn1	none
COc1ccc(S(=O)(=O)Nc2ccc3c(c2)CC(=O)N([C@H](C)CO)C[C@@H](C)[C@@H](CN(C)CC2CCCCC2)O3)cc1	none
Cc1cc(Cc2cc(C)c(N)cc2C)c(C)cc1N	SIRT5 inh 21
Cc1ccc(S(=O)(=O)Nc2ccc3c(c2)C(=O)N([C@H](C)CO)C[C@H](C)[C@@H](CN(C)S(=O)(=O)c2ccccc2)OCCCC[C@H](C)O3)cc1	none
CCCN(C)C[C@@H]1OCCCC[C@@H](C)Oc2ccc(NS(=O)(=O)c3ccc(C)cc3)cc2C(=O)N([C@H](C)CO)C[C@H]1C	none (no result: ERAP1 inh, S100A4 inh HTS, SIRT5 inh)
COc1ccc(C(=O)O)cc1S(=O)(=O)Nc1cc(C(F)(F)F)ccc1N1CCCCC1	Ecoli rRNA inh -25
COCC(=O)N1[C@@H]2c3ccc(C4=CCCCC4)c(=O)n3C[C@@H]2[C@@H](CO)[C@@H]1C(=O)N1CCCCC1	none
COc1ccc(-c2cnc3c(c2)C(=O)N([C@H](C)CO)C[C@@H](C)[C@@H](CN(C)C(=O)CN(C)C)O3)cc1	none
NC(=O)c1oc2ccccc2c1NC(=O)c1ccc([N+](=O)[O-])o1	none
CN1C(=O)S/C(=C\c2ccc(-n3cncn3)cc2)C1=O	Ecoli rRNA inh -22
COc1ccccc1/C=C1\SC(=S)N(CCC(=O)N2CCN(C)CC2)C1=O	Ecoli rRNA inh -19
c1ccc(CCn2nnc3ccccc32)cc1	SIRT5 inh 19.6
Cn1c(-c2ccccc2)cc(=NNS(C)(=O)=O)c2cc(S(=O)(=O)O)ccc21	ERAP1 inh 37
CCC(=O)N1CCn2c1nc1ccccc12	none
COc1ccc(C2C=C(c3ccccc3)Nc3nnnn32)cc1 (stereo not given)	none
COc1ccccc1/C=C1\C(=O)Nc2ccccc21	SIRT5 inh 16
C[C@H](CO)N1C[C@H](C)[C@H](CN(C)Cc2ccccc2)Oc2ccc(NS(=O)(=O)c3ccccc3)cc2CC1=O	S100A4 inh HTS 86.9
C[C@H](CO)N1C[C@H](C)[C@H](CN(C)C(=O)CCCN(C)C)OCCCC[C@H](C)Oc2ccc(NC(=O)CCC(F)(F)F)cc2C1=O	none
O=C(C[C@H]1CC[C@@H](NC(=O)c2ccccc2)[C@@H](CO)O1)NCc1ccc(Oc2ccccc2)cc1	none
O=C(CSc1nnc(-c2ccccc2F)n1C1CCCCC1)Nc1cc(C(=O)O)ccc1Cl	none
CCN1C(=O)[C@H]2[C@@H](c3ccc(OC)cc3)N[C@]3(CCCN(Cc4cccn4C)C3=O)[C@H]2C1=O	none
Cc1ccc(C(=O)NCC(=O)OCC(=O)NC(C)c2ccccc2)s1 (stereo not given)	CFTR F508del cor 15
O=C(C[C@H]1CC[C@@H](NC(=O)C2CCOCC2)[C@@H](CO)O1)NCC1CC1	none
COc1cc(C(=O)N/N=C(\Cc2ncc[nH]2)c2ccccc2)cc(OC)c1OC	Ecoli rRNA inh -32
N#Cc1ccccc1CSc1nc2ccc(NC(=O)c3ccccc3C(=O)O)cc2s1	Ecoli rRNA inh -23
COc1ccccc1-c1ccc2c(c1)O[C@H](CN(C)C(=O)c1cccnc1)[C@@H](C)CN([C@@H](C)CO)S2(=O)=O	none
CCCC(=O)Nc1ccc(C(=O)NNC(=S)NC(=O)c2ccc(Br)o2)cc1	Ecoli rRNA inh -27
O=C(C1CC1)N1CC2(C1)[C@H](c1ccccc1)[C@@H](CO)N2S(=O)(=O)c1ccccc1	none
O=C(N/N=C/c1cc(Br)c(O)c(Br)c1O)c1cccnc1	Ecoli rRNA inh -19.9
CC(=O)N(C)C[C@H]1Oc2cc(C3=CCCC3)ccc2S(=O)(=O)N([C@@H](C)CO)C[C@H]1C	none

Screening data: PubChem, Broad Institute
